Structures are written as SMILES. Active and inactive are the calls of the source. The calls are words filed in the database; no cut-off is given here.

From ChEMBL document CHEMBL1154849, “Bafilomycins produced in culture by Streptomyces spp. isolated from marine habitats are potent inhibitors of autophagy” (2010) come the findings set out here.

Format in all cases: functional, cell-based
Experiment [1] relates to MCF7. Description: […] in human MCF7 cells expressing EGFP-LC3 assessed as EGFP levels at 100 nM after 4 hrs by Western blotting relative to control. The gist of the method:
(§1)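 MCF-7 cells expressing EGFP-LC3 were exposed for 4 h to compounds alone or in combinations. Free EGFP band formation, a readout of EGFP-LC3 degradation, was followed by Western blot with anti-GFP antibody.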
On the technique in general: Immunoblotting shows a protein as a band on a membrane.

In experiment [2] the test system is MCF7. Description: Induction of autophagosome accumulation in human MCF7 cells expressing EGFP-LC3 assessed as punctate EGFP-LC3 level at => 1 nM after 4 hrs by automated microscopy relative to control.
Experiment [3] has as its system MCF7. Description: Inhibition of rapamycin-induced autophagy in human MCF7 cells expressing EGFP-LC3 assessed as decrease in EGFP levels at 100 nM after 4 hrs by Western blotting relative to control. Summed up:
as §1

Experiment [4] deals with MCF7. Description: Induction of autophagosome accumulation in human MCF7 cells expressing EGFP-LC3 assessed as punctate EGFP-LC3 level at => 10 nM after 4 hrs by automated microscopy relative to control.
Experiment [5] deals with MCF7. In words: Induction of autophagosome accumulation in human MCF7 cells expressing EGFP-LC3 assessed as punctate EGFP-LC3 level at 0.3 nM after 4 hrs by automated microscopy relative to control.
Experiment [6] has as its system MCF7. Description: Induction of autophagosome accumulation in human MCF7 cells expressing EGFP-LC3 assessed as punctate EGFP-LC3 level at => 100 nM after 4 hrs by automated microscopy relative to control.
Experiment [7] relates to MCF7. Description: […] in human MCF7 cells expressing EGFP-LC3 assessed as EGFP levels at 30 nM after 4 hrs by Western blotting relative to control.

For `CO/C1=C\C(C)=C\[C@@H](C)[C@@H](O)[C@@H](C)C/C(C)=C/C=C/[C@H](OC)[C@@H]([C@@H](C)[C@@H](O)[C@H](C)[C@@]2(O)C[C@@H](OC(=O)/C=C/C(=O)NC3=C(O)CCC3=O)[C@H](C)[C@@H](C(C)C)O2)OC1=O`, the outcome in experiment [1] was inactive. For the same molecule, the outcome in experiment [2] and in experiment [3] was Active.

Take `CO/C1=C\C(C)=C\[C@@H](C)[C@@H](O)[C@@H](C)C/C(C)=C/C=C/[C@H](OC)[C@@H]([C@@H](C)[C@@H](O)[C@H](C)[C@@]2(O)C[C@@H](OC(=O)C[C@@H]3SC[C@@H](C(=O)O)NC3=O)[C@H](C)[C@@H](C(C)C)O2)OC1=O`: the outcome in experiment [4] and in experiment [3] was Active. Further, in experiment [1], the outcome was inactive.

Turning to `CO/C1=C\C(C)=C\[C@@H](C)[C@@H](O)[C@@H](C)C/C(C)=C/C=C/[C@H](OC)[C@@H]([C@@H](C)[C@@H](O)[C@H](C)[C@@]2(OC)C[C@@H](OC)[C@H](C)[C@@H](C(C)C)O2)OC1=O`, the outcome in experiment [4] and in experiment [3] was Active. For the same molecule, the outcome in experiment [1] was inactive.

For the molecule `CO[C@H]1/C=C/C=C(\C)C[C@H](C)[C@H](O)[C@H](C)/C=C(C)/C=C(\C)C(=O)O[C@@H]1[C@@H](C)[C@@H](O)[C@H](C)[C@@]1(OC)C[C@@H](OC)[C@H](C)[C@@H](C(C)C)O1`, the result in experiment [1] was inactive. Further, the outcome in experiment [2] and in experiment [3] was Active.

Turning to `CO/C1=C\C(C)=C\[C@@H](C)[C@@H](O)[C@@H](C)C/C(C)=C/C=C/[C@H](OC)[C@@H]([C@@H](C)[C@@H](O)[C@H](C)[C@@]2(O)C[C@@H](OC)[C@H](C)[C@@H](C(C)C)O2)OC1=O` [BAFILOMYCIN G], the result in experiment [1] was inactive. Besides, the result in experiment [5] and in experiment [3] was Active.

As to `CO[C@H]1/C=C/C=C(\C)C[C@H](C)[C@H](O)[C@H](C)/C=C(C)/C=C(\C)C(=O)O[C@@H]1[C@@H](C)[C@@H](O)[C@H](C)C(=O)/C=C/[C@H](C)[C@H](O)C(C)C`, the result in experiment [4] and in experiment [3] was Active. Also, in experiment [1], the outcome was inactive.

For the molecule `CO/C1=C\C(C)=C\[C@@H](C)[C@@H](O)[C@@H](C)C/C(C)=C/C=C/[C@H](OC)[C@@H]([C@@H](C)/C=C(\C)C2=C[C@@H](OC)[C@H](C)[C@@H](C(C)C)O2)OC1=O`, the result in experiment [6] and in experiment [1] was Active. In addition, the outcome in experiment [3] was inactive.

In the case of `CO[C@H]1C[C@@H]2CC[C@@H](C)[C@@](O)(O2)C(=O)C(=O)N2CCCC[C@H]2C(=O)O[C@H]([C@H](C)C[C@@H]2CC[C@@H](O)[C@H](OC)C2)CC(=O)[C@H](C)/C=C(\C)[C@@H](O)[C@@H](OC)C(=O)[C@H](C)C[C@H](C)/C=C/C=C/C=C/1C`, the result in experiment [7] was Active.

For the molecule `CO/C1=C\C(C)=C\[C@@H](C)[C@@H](O)[C@@H](C)C/C(C)=C/C=C/[C@H](OC)[C@@H]([C@@H](C)[C@@H](O)[C@H](C)[C@@]2(O)C[C@@H](O)[C@H](C)[C@@H](C(C)C)O2)OC1=O`, the result in experiment [1] was inactive. The outcome in experiment [2] and in experiment [3] was Active.
